Screening results as filed in PubChem.
KCNK3 inh: human KCNK3 channel inhibition, primary screen. B-score at 10 µM. 0.84% of 340,000 active. CHO-KCNK3 thallium flux, FluxOR fluorescence; stronger effect = lower value;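 active = B-score under library mean minus 4 SD, starting fluorescence ratio at most library mean plus 5 SD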;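 note: more negative B-score means stronger inhibition of thallium flux through KCNK3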
Target sequence (O14649 whole entry, looked up): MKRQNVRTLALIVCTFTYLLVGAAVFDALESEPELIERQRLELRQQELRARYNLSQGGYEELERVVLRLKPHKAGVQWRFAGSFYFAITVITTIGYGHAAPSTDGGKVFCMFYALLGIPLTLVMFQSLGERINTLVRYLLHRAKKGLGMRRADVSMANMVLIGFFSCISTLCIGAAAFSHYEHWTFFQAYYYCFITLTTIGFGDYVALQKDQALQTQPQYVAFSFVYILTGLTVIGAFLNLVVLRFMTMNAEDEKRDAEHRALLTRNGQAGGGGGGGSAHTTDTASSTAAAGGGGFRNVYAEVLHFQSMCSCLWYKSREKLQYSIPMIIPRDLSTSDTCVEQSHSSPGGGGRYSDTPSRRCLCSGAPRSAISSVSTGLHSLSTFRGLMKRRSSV
KCNQ1 block: inhibitors of human KCNQ1 potassium channel; AID 2642; CHO-K1 KCNQ1, FluxOR thallium flux fluorescence; stronger effect = higher value; P51787; 1.3% of 310,000 active; B-score at 10 µM;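 active = compounds whose thallium flux B-score, printed positive for inhibition, exceeds three library SD while starting fluorescence stays within three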;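 note: channel opened by potassium depolarization with thallium stimulus after 20 min compound exposure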
KCNK9 block: human KCNK9 channel inhibition. Q9NPC2. HEK293 KCNK9, FluxOR thallium flux fluorescence; stronger effect = lower value. B-score at 10 µM. 1.2% of 310,000 active. AID 488922;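 active = ratio B-score over 3 SD below the library mean, with starting fluorescence within 5 SD of its mean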;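 note: negative B-score means less thallium flux so channel inhibition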
Target sequence (Q9NPC2 whole entry, looked up): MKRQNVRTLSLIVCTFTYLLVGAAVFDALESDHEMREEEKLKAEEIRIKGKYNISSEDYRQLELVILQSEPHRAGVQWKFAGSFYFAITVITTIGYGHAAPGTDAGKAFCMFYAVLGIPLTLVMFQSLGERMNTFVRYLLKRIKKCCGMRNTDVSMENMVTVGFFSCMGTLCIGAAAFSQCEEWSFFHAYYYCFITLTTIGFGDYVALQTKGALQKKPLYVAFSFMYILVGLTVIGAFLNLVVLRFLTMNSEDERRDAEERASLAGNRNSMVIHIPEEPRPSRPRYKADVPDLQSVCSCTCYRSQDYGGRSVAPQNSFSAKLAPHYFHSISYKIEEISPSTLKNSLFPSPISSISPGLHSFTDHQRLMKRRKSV
KCNQ1 pot: potentiators or activators of human KCNQ1 potassium channel; CHO-K1 KCNQ1, thallium flux FluxOR fluorescence; stronger effect = higher value; B-score at 10 µM; P51787; 0.35% of 310,000 active;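 active = fluorescence ratio B-score, a plate-corrected score, at least three library SD, with initial intensity B-score within 5 SD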
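System: Stable KCNQ1 CHO-K1 line | Incubation: 90 min dye loading and 20 min compound exposure, both at room temperature | Measure: Ratio B score | Medium: Assay buffer for compound exposure, DMSO matched across wells | Compound dosing: Single-concentration screen | Probe or stimulus: K+/Tl+ depolarizing stimulus | Measured by: Kinetic FluxOR fluorescence, 10 s baseline plus 110 s post-stimulus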
Kir21 inh: inhibitors of mouse Kir2.1 inward-rectifier potassium channel. P35561. HEK293-Kir2.1, FluxOR thallium flux fluorescence; stronger effect = lower value. B-score at 10 µM. 0.85% of 310,000 active;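 active = fluorescence ratio B-score at or below minus 3 SD of library scores, with starting-brightness B-score within 2 SD, cut at about -4.2 in these data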;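 note: channel flux triggered by added potassium and thallium sulfate stimulus; B-score of peak minus minimum fluorescence over baseline after thallium stimulus; more negative B-score means stronger Kir2.1 block with less thallium influx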
hERG rescue: hERG (human) protection from proarrhythmic block; CHO-hERG, FluxOR thallium flux, dofetilide IC70 present; Q12809; 0.51% of 310,000 active; activation (rescue from dofetilide block), less the hit threshold, % at 10 µM;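 active = activation above the mean of controls blocked by dofetilide plus 5 SD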;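 note: thallium influx through hERG after potassium depolarization seen as dye fluorescence rise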
KCNK9 block conf: confirmation of human KCNK9 potassium channel inhibitors; shares compounds with KCNK9 block; HEK293 KCNK9 cells, FluxOR thallium flux fluorescence; inhibition, % at 10 µM; 43% of 4,900 active;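 active = thallium signal inhibited by more than 5 SD of the compound-free buffer control wells, on both duplicate plates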
Kir21 sel: tests whether KCNK9 modulators also affect mouse Kir2.1; shares compounds with KCNK9 block; Kir2.1 cells, FluxOR thallium flux fluorescence; inhibition, % at 10 µM; 4% of 4,900 active; AID 492993;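 active = thallium signal drop more than 5 SD beyond the mean of the no-compound control wells, seen in both duplicate plates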;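 note: signal is fluorescence rise after thallium addition divided by baseline fluorescence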
KCNK9 uninduced: non-induced cell nonspecific activity of KCNK9 modulators | non-induced KCNK9-HEK293, FluxOR thallium flux | 40% of 4,900 active | inhibition, % at 10 µM | AID 492997 | shares compounds with KCNK9 block;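 active = thallium signal drop beyond 5 SD of the untreated control mean, on both duplicate plates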
Large screens that a line does not name were inactive (follow-up assays come after a bar, where shown). Shown are actives, neighbours in structure and some others; about 3.7% of the full set was active somewhere.

C/C=C1\COC(C(=O)NCc2ccccc2)(C(F)(F)F)C=C1C=C1CCCCC1 (centres undefined)	KCNQ1 block 7 | KCNK9 block conf inactive | Kir21 sel inactive | KCNK9 uninduced inactive
COc1ccc2[nH]c3c(N4CC(C)OC(C)C4)ncnc3c2c1 (centres undefined)	none (no result: KCNK3 inh)
CCN1C(=O)/C(=C\c2nc3ccccc3c(=O)n2CC)c2ccccc21	none | KCNK9 block conf inactive | Kir21 sel inactive | KCNK9 uninduced inactive
CN(C)c1ccc(N=c2sc3ccccc3n2C)cc1	none | KCNK9 block conf inactive | Kir21 sel inactive | KCNK9 uninduced inactive
COc1cccc(NC(=O)c2ccccc2)c1	none (no result: KCNQ1 block, KCNK9 block, KCNQ1 pot, Kir21 inh, hERG rescue)
CCOc1ccc(N(CC(=O)NC2CCCC2)C(=O)CCC(=O)Nc2nccs2)cc1	none
CCc1nn2c(=O)cc(COC(=O)c3ccc(SC)cc3OC)nc2s1	none (no result: KCNQ1 block, KCNK9 block, KCNQ1 pot, Kir21 inh, hERG rescue)
CC(/C=C1\SC(=S)N(NS(=O)(=O)c2ccc(C)cc2)C1=O)=C\c1ccccc1	KCNQ1 pot 39 | KCNK9 block conf inactive | Kir21 sel inactive | KCNK9 uninduced inactive
COC(=O)C1=C(C)N(CCCC(=O)O)C(=O)NC1c1ccccc1Cl (centres undefined)	none
CCOc1ccccc1Oc1cn[nH]c1-c1ccc(O)cc1O	KCNK9 block -10 | KCNK9 block conf 32% | Kir21 sel inactive | KCNK9 uninduced inactive
COc1ccc(/C=N/NC(=O)c2cccc(C(=O)N/N=C/c3ccc(OC)c(OC)c3)n2)cc1OC	none
O=C(c1ccccc1)N1CCOC(O)(c2ccccc2)C1c1ccccc1 (centres undefined)	none (no result: KCNQ1 block, KCNK9 block, KCNQ1 pot, Kir21 inh, hERG rescue)
COc1ccc(N2CCOCC2)c(NC(=O)c2cccnc2)c1	none
CN1CCN(C(=O)Nc2cccc(-c3ccccc3)c2)CC1	none
COc1ccc(C(=O)NNC(=S)NC(=O)c2ccc(OC)cc2)cc1	none
c1cc2ccc3ccc(CN4CCOCC4)c4ccc(c1)c2c34	none
COc1cccc(Cn2cnc3c(NS(=O)(=O)c4cc(Cl)ccc4Cl)c(C)c(C)cc32)c1	KCNK3 inh -9.5, KCNK9 block -15 | KCNK9 block conf 64% | Kir21 sel inactive | KCNK9 uninduced inactive
Cc1ccc(/C(=N\O)c2oc3c(C)c4oc(=O)cc(C)c4cc3c2C)cc1	KCNQ1 block 8, KCNK9 block -9.3 | KCNK9 block conf 28% | Kir21 sel inactive | KCNK9 uninduced 44%
CCO[C@H]1OC(C(N)=O)=C[C@@H](C(C)(C)C)[C@@H]1CCCO	none
O=C([C@@H]1Cc2ccccc2CN1)N1CCN(Cc2ccccc2)CC1	none
CCCCC(CC)C(=O)Nc1cccc(SC)c1 (centres undefined)	KCNK9 block -9.4 | KCNK9 block conf 30% | Kir21 sel inactive | KCNK9 uninduced inactive
Cc1nc(SCC(=O)NCc2ccc3c(c2)OCO3)nc(C)c1C	none (no result: KCNQ1 block, KCNK9 block, KCNQ1 pot, Kir21 inh, hERG rescue)
COCc1cc(C)nc(SCc2ccc(F)cc2)c1C#N	none
COc1ccc(CCN=C(N)NS(=O)(=O)c2ccc3ccccc3c2)cc1	none
CCOCCCNC(=S)N1CCCN(c2nc3cc(C)ccc3cc2C#N)CC1	none | KCNK9 block conf inactive | Kir21 sel inactive | KCNK9 uninduced inactive
Cc1cc(C(=O)Nc2ccccc2C(=O)O)c(C)o1	none
CN(C)Cc1c(OC(=O)c2ccc(N)cc2)ccc2ccccc12	none (no result: KCNQ1 block, KCNK9 block, KCNQ1 pot, Kir21 inh, hERG rescue)
CCCn1nc(C(=O)NNC(=O)Cc2ccc(S(=O)(=O)N3CCOCC3)s2)c2ccccc2c1=O	none
CCn1c(=O)c(C(=O)NNS(=O)(=O)c2ccc(C)cc2)c(O)c2ccccc21	none
Nc1ccn(CC(=O)NCCc2ccccn2)c(=O)n1	none (no result: KCNQ1 block, KCNK9 block, KCNQ1 pot, Kir21 inh, hERG rescue)
CCN(C(=O)COc1cc(=O)n(C)c2ccccc12)c1cccc(Cl)c1	none | KCNK9 block conf inactive | Kir21 sel inactive | KCNK9 uninduced inactive
O=C(Nc1cccc(OCC(=O)N2CCOCC2)c1)c1cccc([N+](=O)[O-])c1	none
CC(C(=O)NC(=O)NC1CCCCC1)N1CCN(C(c2ccccc2)c2ccccc2)CC1 (centres undefined)	none | KCNK9 block conf inactive | Kir21 sel inactive | KCNK9 uninduced inactive
CCN(C(=O)COC(=O)/C=C/c1ccc(OC(F)F)c(OC)c1)C1CCS(=O)(=O)C1 (centres undefined)	none (no result: KCNQ1 block, KCNK9 block, KCNQ1 pot, Kir21 inh, hERG rescue)
COc1ccc2nc(N3C(=O)CNC3=S)sc2c1	none
Brc1cccc2sc(N3CCN(c4ccccc4)CC3)nc12	KCNK9 block -14 | KCNK9 block conf 47% | Kir21 sel inactive | KCNK9 uninduced 30%
Cc1csc2c(N3CCN(C(=O)NC(C)(C)C)CC3)ncnc12	none
c1ccc(C[n+]2c(-c3ccccc3)csc2Nc2ccccc2)cc1	KCNK9 block -8.7 | KCNK9 block conf 35% | Kir21 sel inactive | KCNK9 uninduced 32%
CC1CCCN(c2nc3ccccc3nc2C(C#N)S(=O)(=O)c2cccs2)C1 (centres undefined)	none
CC(CN(C)Cc1ccccc1)OC(=O)c1ccccc1F (centres undefined)	none
CC1(C)Cc2c(C#N)c(NCC3CCCO3)nc(-c3ccco3)c2CO1 (centres undefined)	none
CCC(=NCCc1c(C)[nH]c2ccc(OC(F)(F)F)cc12)C1=C(O)CC(c2ccccc2)CC1=O (centres undefined)	none
CCOC(=O)CCC(NC(=O)c1ccc(Nc2nc3ccccc3nc2C(=O)OCC)cc1)C(=O)OCC (centres undefined)	none (no result: KCNQ1 block, KCNK9 block, KCNQ1 pot, Kir21 inh, hERG rescue)
CC(C)c1ccc(C(C)NC(=S)NC2CCCCC2)cc1 (centres undefined)	none
COc1ccc(/C=C2\CCC/C(=C\c3ccc(OC)c(OC)c3OC)C2=O)c(OC)c1OC	none | KCNK9 block conf inactive | Kir21 sel inactive | KCNK9 uninduced inactive
Cc1cc(NC(=O)CSc2nc(CCC3CCCC3)nc3ccccc23)no1	none
COc1ccc(CN(C)C(=O)c2cc(S(=O)(=O)Nc3ccccc3F)ccc2C)c(OC)c1	none
COc1cc(C)c(/C=C(\C#N)C(=O)Nc2cccc(C)c2)cc1C(C)C	none | KCNK9 block conf inactive | Kir21 sel inactive | KCNK9 uninduced inactive
